# ChEMBL document CHEMBL4513216, “Probing the Open Global Health Chemical Diversity Library for Multistage-Active Starting Points for Next-Generation Antimalarials” (ACS Infect Dis, 2020)
# Experiment: Toxicity liver stage against HepG2, at 10uM
# Format: cell-based
# Design: test concentration 10 uM, cell line HepG2-A16-CD81EGFP
# Settings: human, HepG2-A16-CD81EGFP cells; read-out: INHIBITION
# Summary of the method: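 Uninfected HepG2-A16-CD81EGFP cells, 3 × 10^3 per well, 1536-well, plated on prespotted compound at 10 μM final, parasite-free screening media added to match infected plates; puromycin 10 μM positive, DMSO 0.5% negative; run in parallel with 48 h PbLuc assay at 37 °C, 5% CO2; viability by CellTiter-Glo luminescence, normalized to controls.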
row,Structure (SMILES),cytotoxicity at 10 µM [%]
1,CCS(=O)(=O)Cc1nc(-c2cnn3c(C)cc(C)nc23)no1,-4.79
2,COc1ccnc(N2Cc3cnc(C(C)(C)C)nc3C2)n1,-9.85
3,c1cncc(COCC2CN(Cc3ccncc3)Cc3ccnn3C2)c1 (stereo unspecified),-135
4,O=C(N1CCCCC1)N1CCN(CC(O)c2ccccc2)CC1 (stereo unspecified),-7.45
5,Cc1nnsc1C(=O)N1CCN(CC2CC2)[C@@H]2CS(=O)(=O)C[C@@H]21,0.445
6,CN(C)CCn1c2c(ccc1=O)CC(NC(=O)c1ccsc1)CC2 (stereo unspecified),2.15
7,CC(C)C(=O)N1CCCC([C@@H]2C[C@H](C(F)F)n3ncnc3N2)C1 (stereo partly specified),-3.41
8,CC(C)C(C)NC(=O)CNc1cc2c(cc1Cl)NC(=O)CO2 (stereo unspecified),0.529
9,O=C(NCCN1CCOCC1)c1cnc(-c2ccccc2F)s1,0.277
10,Cc1nc(CC(=O)N2CCCC[C@H](N(C)C)C2)cs1,8.27
11,O=C(CSCC1CC1)N1CCC2(CCCN(C3CCOCC3)C2=O)C1 (stereo unspecified),-127
12,O=C1COC2(CCN(Cc3cccnc3)CC2)CN1c1ccccc1,-113
13,Cc1ncccc1Oc1ncnc(N2CCC(O)(CO)CC2)c1C,-2.4
14,COc1ccc(OC)c(-n2nnnc2SCC2CCCCO2)c1 (stereo unspecified),11.7
15,COCC1COCCC12CCN(C(=O)COc1ccccc1)CC2 (stereo unspecified),-1.69
16,CC(=O)N1CCN(CC(N)=O)CC(COc2ccccc2)C1 (stereo unspecified),-28.7
17,Cc1nn(C)c(C)c1-c1ccnc(N(C)Cc2noc(C(C)C)n2)n1,26.4
18,CCc1noc(C(C)N2CCN(Cc3noc(C4CC4)n3)CC2)n1 (stereo unspecified),-2.13
19,CC(C)N1CC[C@H](c2nc3ccc(C(F)(F)F)cc3[nH]2)C1,-2.07
20,O=C(Cc1ccsc1)N1CCN(CCOc2ccccc2)CC1,-4.6
21,O=C(O)c1ccc(C2CCCN(C(=O)c3ccc[nH]3)C2)cc1 (stereo unspecified),-10.5
22,CN(C)S(=O)(=O)c1ccc(CN2CCCC2c2ccccc2)o1 (stereo unspecified),-5.72
23,COc1cc(N2C[C@@H]3COC[C@]3(COc3ccc(C#N)cn3)C2)ncn1,32.2

row,Structure (SMILES),cytotoxicity at 10 µM [%]
1,Cc1ccc(C(=O)N2CCCC(CNS(=O)(=O)C(C)C)C2)cc1 (stereo unspecified),-1.42
2,COc1ccc(Cl)cc1C(=O)N1C[C@@H](NC(=O)N(C)C)[C@H](C(C)C)C1,-1.41
3,COc1ccc(CN2CCn3c(C(=O)N(C)C)cnc3C2)cc1,-69.6
4,CC(=O)N(CCc1ccccc1)CC(=O)NC(C)(C)C#N,8.06
5,CN(Cc1cccc(OC(F)(F)F)c1)Cc1cnn(C)c1,-3.41
6,CN1CCN(C(=O)CCc2ccccc2)Cc2cccnc21,-1.04
7,Cc1ncsc1CNc1cccc(OCCN2CCCC2)c1,-3.35
8,Cc1nonc1CN(C)CC1(O)CCCN(CCC2CCCCC2)C1=O (stereo unspecified),49.4
9,CN(C)S(=O)(=O)N1CCN(c2nccc(C(F)(F)F)n2)CC1,-7.04
10,O=C(c1ccccc1)N1CC(C(=O)N2CCOCC2)C2(CCOCC2)C1 (stereo unspecified),3.07
11,O=C(NC1CCCN(c2ncccn2)C1)c1ccoc1 (stereo unspecified),-4.56
12,CSCCC(O)C(=O)N(C)Cc1cnn(-c2ccc(F)cc2)c1 (stereo unspecified),-5.36
13,CN(Cc1cccnc1)C1CC2(CCN(Cc3ccccn3)CC2)C1,-84
14,CCCc1nnc(N(C)CC2CCN(CC(C)C)CC2)o1,6.05
15,CN(C)c1ccc(CNC(=O)Nc2ccc(S(C)(=O)=O)nc2)cc1,-2.48
16,CC(C(N)=O)N(C)Cc1ccccc1C(F)(F)F (stereo unspecified),-5.54
17,NCC1(c2cccc(F)c2)CCOCC1,-7.87
18,Cc1ccc2nc(CNCCCN3CCCC3)cc(O)c2c1,-49.6
19,O=C(c1cccc(O)n1)N1CCC(O)(CN2CCC(F)(F)CC2)C1 (stereo unspecified),4.16
20,CC(=O)c1c(F)cccc1NCC(O)C(C)(C)C (stereo unspecified),18.7
21,N[C@@H]1CCN(Cc2ccc(-c3nc(-c4cccnc4)cc(=O)[nH]3)cc2)C1,9.48
22,Cc1nn(C)c(C)c1C1CCCN1Cc1nc2ccccc2c(=O)[nH]1 (stereo unspecified),-15.9
23,Cc1nc(CN2CCCC(NCCCc3ccccc3)C2)no1 (stereo unspecified),-3.9

row,Structure (SMILES),cytotoxicity at 10 µM [%]
1,CN(C)C(=O)C1CCCN1c1ccnc2ccsc12 (stereo unspecified),-16.8
2,CSc1ccc(-c2nc(CN3C[C@@H](C)NC[C@@H]3C)c(C)o2)cc1,-3.06
3,NC(=O)C(NCc1cccs1)c1ccccc1 (stereo unspecified),-41.5
4,COCCNC(=O)c1cc2c(nc1O)CC(c1cccs1)CC2=O (stereo unspecified),11.9
5,Cc1ccc(-c2cn[nH]c2C2CCCN(c3ncccn3)C2)cc1 (stereo unspecified),87.3
6,Cc1ncsc1C(=O)N(Cc1ccccc1)C1CC1,-6.48
7,CCOc1ccccc1CN(C)C(C)c1nc(-c2cccnc2)no1 (stereo unspecified),7.84
8,COc1ccc(OC)c(C(O)CNC(=O)Nc2cc(C)nn2C)c1 (stereo unspecified),-9.86
9,O=C(c1ccco1)N1CCOCC2(C1)CN(c1ccoc1)C(=O)CO2 (stereo unspecified),-6.04
10,O=C(NCc1nnc2n1CCCCC2)N1CCc2sccc2C1,0.553
11,CS(=O)(=O)c1cc(Cl)cnc1C1CCN(C(=O)C2CCCO2)CC1 (stereo unspecified),4.38
12,Cc1sc2nc(CCN)nc(N3CC(N4CCCCC4)C3)c2c1C,-21.9
13,CCN(C)c1ccc(C(=O)NCCCc2ccccn2)cn1,-43.7
14,N#CC1(c2ccccc2)CCN(C(=O)C2CCCN(CC(N)=O)C2)CC1 (stereo unspecified),-7.47
15,CNC(=O)c1ccc(C(=O)N2CCC(Nc3cccnn3)CC2)cn1,-19.4
16,O=C(Cc1cccs1)NCCNc1nccc(C(F)(F)F)n1,10.9
17,CCN(CC)C1CCN(C(=O)c2cc(-n3cccn3)ccc2Cl)CC1,2.87
18,COCC(=O)N1CCCn2c(CN3CCCC3)nnc2C1,-130
19,O=C(Nc1nc2c(s1)CN(S(=O)(=O)C1CC1)CC2)C1CC1,-0.849
20,CCCN(CCc1cccc(F)c1)c1ccc2nnnn2n1,1.44
21,CCc1nn(C)c(Cl)c1CN1CCN(c2nc(C(N)=O)cs2)CC1,8.81
22,Cc1ccc(-c2cc(C3=NC(=CN4CCN(C)CC4)NO3)[nH]n2)s1,-9.45
23,CC(C)(O)CN1CCN(C(=O)c2cnn(-c3ccccc3F)c2)CC1,-3.8

row,Structure (SMILES),cytotoxicity at 10 µM [%]
1,COc1ccc(-c2cc(C3CCCNC3)ccn2)cc1 (stereo unspecified),0.288
2,O=C(COCC1CC1)Nc1ncccc1O,11
3,COCCN1CCCC12CCN(c1ncccn1)CC2,11.4
4,COCCN1CCC(c2nc3c([nH]2)CCCNC3=O)CC1,0.583
5,CO[C@H]1CN(Cc2ccc(F)cc2)CC[C@@]12CCCO2,-24.5
6,O=C(c1ccc[nH]1)N1C[C@@H]2CC[C@H]1CN(C1Cc3ccccc3C1)C2,-1.85
7,COC(=O)c1ccc(NC(C)c2ccc3c(c2)CC(=O)N3)nn1 (stereo unspecified),3.82
8,Cc1nc(CN(C)C2CCCN(c3cccnn3)C2)no1 (stereo unspecified),-7.1
9,Cc1nc(CNC2CCc3nc(C(C)C)nn3C2)oc1C (stereo unspecified),-4.1
10,COCCOc1ccc(NCc2cccc3cn[nH]c23)cn1,5.04
11,CC(C)c1ccc(OCCC(=O)N2CCC(C(N)=O)CC2)cc1,-11.5
12,CC(C(=O)NCC1(c2cccc(Br)c2)CCC1)S(C)(=O)=O (stereo unspecified),6.88
13,COC(=O)CN(C(=O)C(C)c1c(F)cccc1F)c1cccc(C)n1 (stereo unspecified),-2.8
14,Cc1cc(C[C@@H]2COC[C@@H]2NC(=O)CN2CCCN(C)CC2)on1,-15
15,NC(=O)N1C[C@@H]2CN(C(=O)c3ccco3)C[C@@H]2C1,-2.54
16,O=C(c1nc(Cc2c[nH]c3ccccc23)no1)N1CCCCC1,6.04
17,Cc1ccc(C(=O)N2CCSCC2)cc1NC(C)C,-3.42
18,O=C(Nc1ccc2c(c1)C(=O)NC2)c1ccc(S(=O)(=O)C(F)(F)F)cc1,36.9
19,O=C(c1ccccc1F)N1CCOC(c2nc(-c3ncccn3)no2)C1 (stereo unspecified),-2.5
20,CCc1cc(NCC(O)CN2CCCCC2)ncn1 (stereo unspecified),-0.714
21,Cc1c(NCc2ccc(C#N)cc2)cccc1S(=O)(=O)NC1CC1,20.9
22,Cn1cccc1C(=O)NCc1cn2c(n1)CN(c1ncccn1)CC2,-109
23,CC(C)(C(=O)NCCC(=O)O)c1cccc(Br)c1,7.01

row,Structure (SMILES),cytotoxicity at 10 µM [%]
1,COc1ccc(Br)cc1S(=O)(=O)N(C)Cc1ccc(N(C)C)cc1,-7.59
2,CCc1c(C)sc2nc3n(CCN(C)C)nc(SC)n3c(=O)c12,2.26
3,O=C(c1ccc(F)cc1)N1C[C@@H]2CCN(c3cccnc3)C[C@@H]2C1,-78.4
4,COc1ccc2cc(CN(C)C(C)c3nc(C(C)(C)C)no3)ccc2c1 (stereo unspecified),1.44
5,CCOc1cc(Cl)ccc1CNC(=O)N1CCCC(CO)C1 (stereo unspecified),9.54
6,CCc1ncc(C(=O)NCCn2c(C)cc(C)nc2=O)cn1,-1.75
7,CCOc1cccc(CNCc2ccc(NC(=O)NC(C)C)cc2)c1,-11.5
8,Cc1c(NCc2cccc(C#N)c2)cccc1S(=O)(=O)NC1CC1,42.5
9,Cc1cc(C)c(CNC(=O)NCCc2cccnc2)c(=O)[nH]1,-53.3
10,CCS(=O)(=O)NCc1nc(C)cc(N2CCCC2)n1,-0.714
11,COc1cc(-c2cc(NC3CCCC3)nc3[nH]ccc23)nc(N)n1,10.2
12,Cc1cccc(CN2Cc3ncn(C)c3C(COCC(=O)N(C)C)C2)n1 (stereo unspecified),4.56
13,Cc1cc(NCCNc2ncccc2C)n2nc(C)cc2n1,2.41
14,COCc1cn(C[C@H]2CC3CCN2C[C@@H]3C(=O)Nc2ccccc2)nn1 (stereo partly specified),-0.522
15,CN1CCC(O)(CNC(=O)c2cc(COc3cccc(F)c3)[nH]n2)CC1,2.91
16,Cc1ccccc1-n1nc(C)c(CN(C)C(C)Cc2ccccn2)c1C (stereo unspecified),0.58
17,CC1(CCNC(=O)NCc2ccsc2)OCCO1,-6.21
18,CCn1ncc(CN2CCN(C(=O)Cn3cc(Br)c(C)n3)CC2)c1C,0.301
19,COc1ccc(CNCCc2cccc(C(N)=O)c2)cc1O,8.42
